The results in this text go back to ChEMBL document CHEMBL1153848, “Design and synthesis of azolopyrimidoquinolines, pyrimidoquinazolines as anti-oxidant, anti-inflammatory and analgesic activities” (2009).

Molecules are shown by their SMILES. Active and inactive are the calls of the source.

The nature of assay [1]: Antioxidant activity in Sprague-Dawley rat erythrocytes assessed as peroxyl radical-induced hemolysis after 1 hr. Type of assay: functional, Erythrocyte.
Assay [2] is described as follows: Antioxidant activity assessed as ABTS radical scavenging activity at 2 mM. It counts as functional. In outline:
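ABTS radical scavenging, read as the fall in colour absorbance after MeOH/phosphate buffer (1:1) is added. % inhibition = (A_control − A_test)/A_control × 100. The negative control uses MeOH/phosphate buffer (1:1) in place of compound, the blank omits ABTS, and ascorbic acid is the positive control.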

The nature of assay [3]: Protection against bleomycin-induced damage in calf thymus type 1 DNA assessed as absorbance at 532 nm after 1 hr. More on the design: concentration or dose not given beside the values. Put shortly:
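Reaction mixture: calf thymus DNA 0.5 mg/mL, bleomycin sulfate 0.05 mg/mL, MgCl2 5 mM, […], sample at various concentrations; 37 °C for 1 h. Stopped with EDTA (0.1 M), then TBA (1% w/v) plus HCl (25% v/v), heated 80 °C 10 min. After centrifugation, DNA damage read as absorbance increase at 532 nm. L-ascorbic acid as positive control.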

For another assay, the system named is Brain. Kind of assay: Antioxidant activity in Sprague-Dawley rat brain assessed as inhibition of lipid peroxidation. It counts as functional, tissue-based.
For another assay, the system named is Kidney. Kind of assay: Antioxidant activity in Sprague-Dawley rat kidney assessed as inhibition of lipid peroxidation. Type of assay: functional, tissue-based.
The subject of assay [4] is Rattus norvegicus. Briefly: Antiinflammatory activity in Sprague-Dawley rat assessed as protection against carrageenan-induced hind paw edema at 20 mg/kg, po administered 1 hr before carrageenan challenge measured after 1 hr. Type of assay: functional. In outline:
(§1)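 Adult female albino rats (150–180 g), fasted 18 h, six per group. Aqueous suspension in distilled water given orally at 20 mg/kg 1 h before subplantar injection of 0.1 mL 1% w/v carrageenan into the left hind paw. Vehicle controls got 0.5 mL water; diclofenac sodium 20 mg/kg po was the reference. Paw volume was measured by mercury plethysmometer before injection and hourly for 4 h. Inhibition = (Ec−Et)/Ec, with edema = (Vt−V0)/V0.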
(In general: The carrageenan paw model is a standard test of acute inflammation.)

In assay [5] the test system is Rattus norvegicus. Briefly: Antiinflammatory activity in Sprague-Dawley rat assessed as protection against carrageenan-induced hind paw edema at 20 mg/kg, po administered 1 hr before carrageenan challenge measured after 2 hrs. It counts as functional. Put shortly:
as §1

Assay [6] has as its system Rattus norvegicus. Briefly: Antiinflammatory activity in Sprague-Dawley rat assessed as protection against carrageenan-induced hind paw edema at 20 mg/kg, po administered 1 hr before carrageenan challenge measured after 3 hrs. It counts as functional. In outline: as §1
In assay [7] the test system is Mus musculus. Briefly: Central analgesic activity in Swiss albino mouse assessed as thermal stimuli reaction time at 20 mg/kg, po after 30 mins by hot plate method. Type of assay: functional. In outline: (§2)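 Swiss mice of both sexes (25–30 g), six per group, on a hot plate held at 53 ± 0.5 °C. Latency was timed to hind-paw licking or jumping, with a 60 s cut-off. It was measured before dosing, then at 15, 30, 60 and 90 min after an oral aqueous suspension at 20 mg/kg. Controls were untreated; oral diclofenac sodium 20 mg/kg was the reference.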
Background: Hot-plate and tail-flick tests time the reaction to a heat stimulus.

For assay [8], the system named is Mus musculus. Briefly: Central analgesic activity in Swiss albino mouse assessed as thermal stimuli reaction time at 20 mg/kg, po after 60 mins by hot plate method. It counts as functional. Put shortly:
as §2

Assay [9] relates to Mus musculus. Kind of assay: Central analgesic activity in Swiss albino mouse assessed as thermal stimuli reaction time at 20 mg/kg, po after 90 mins by hot plate method. It counts as functional. Put shortly: as §2
Assay [10] relates to Mus musculus. Briefly: Peripheral analgesic activity in Swiss albino mouse assessed as protection against acetic acid-induced writhing response at 20 mg/kg, po administered 30 mins before acetic acid challenge measured after 30 mins relative to control. Type of assay: functional. In general terms: Writhing tests count abdominal constrictions after an irritant is injected.
For assay [11], the system named is Mus musculus. Kind of assay: Peripheral analgesic activity in Swiss albino mouse assessed as protection against acetic acid-induced writhing response at 20 mg/kg, po administered 30 mins before acetic acid challenge measured after 1 hr relative to control. Type of assay: functional.
In assay [12] the test system is Mus musculus. Briefly: Peripheral analgesic activity in Swiss albino mouse assessed as protection against acetic acid-induced writhing response at 20 mg/kg, po administered 30 mins before acetic acid challenge measured after 2 hrs relative to control. It counts as functional.
The test system of assay [13] is Mus musculus. Briefly: Peripheral analgesic activity in Swiss albino mouse assessed as protection against acetic acid-induced writhing response at 20 mg/kg, po administered 30 mins before acetic acid challenge measured after 3 hrs relative to control. It counts as functional.

As for `C/C(=N/NC(N)=S)c1sc2nc3nc4c(c(-c5ccc(Cl)cc5)c3c(=O)n2c1C)CCC/C4=C/c1ccc(Cl)cc1`, the Activity in [1] is 6.21%; in assay [3], 0.065. The inhibition (as a rule, the percentage by which the read-out fell short of the control) in [2] amounted to 63%. Also, the outcome in the assay with Brain and with Kidney was Active.
Regarding `O=c1[nH]c(=S)[nH]c2c1C(c1ccc(Cl)cc1)C1=C(N2)/C(=C/c2ccc(Cl)cc2)CCC1` (stereo unspecified), the Activity was found to be 12.72% in assay [1]; 56.3% in the assay on Rattus norvegicus [4]; 62% with Rattus norvegicus [5]; 40.2% in the assay with Rattus norvegicus [6]; 9.42 min in the assay on Mus musculus [7]; 10.41 min in the assay with Mus musculus [8]. In addition, the Activity is 11.67 min with Mus musculus [9]; 60.4% with Mus musculus [10]; 69% with Mus musculus [11]; 74.3% with Mus musculus [12]; 47.3% with Mus musculus [13]. The inhibition in assay [2] was 59.3%. Also, the result with Brain and in the assay with Kidney was Active.
`CSc1nc2nc3c(c(-c4ccc(Cl)cc4)c2c(=O)[nH]1)CCC/C3=C/c1ccc(Cl)cc1`: the Activity was 4.24% in assay [1]; 50.1% in the assay with Rattus norvegicus [4]; 56.2% with Rattus norvegicus [5]; 32.4% in the assay on Rattus norvegicus [6]; 8.42 min with Mus musculus [7]; 10.41 min with Mus musculus [8]. Moreover, the Activity with Mus musculus [9] is on record as 10.67 min; in the assay on Mus musculus [10], 50.4%; in the assay on Mus musculus [11], 52%; in the assay on Mus musculus [12] it was 55.5%; with Mus musculus [13] it was 37.6%. In addition, the inhibition in assay [2] was found to be 33.3%. The result in the assay with Brain and in the assay on Kidney was Active.
Take `Cc1c(C(=O)/C=C/c2ccccc2)sc2nc3nc4c(c(-c5ccc(Cl)cc5)c3c(=O)n12)CCC/C4=C/c1ccc(Cl)cc1`: the Activity in assay [1] is 4.54%; in assay [3] it was 0.035. In addition, the inhibition in [2] came out at 38.9%. Besides, the result with Brain and in the assay on Kidney was Active.
Take `O=c1c2c(-c3ccc(Cl)cc3)c3c(nc2nc2sc4c(n12)ONC4c1ccccc1)/C(=C\c1ccc(Cl)cc1)CCC3` (stereo unspecified): the Activity in assay [1] came to 9.39%; in the assay on Rattus norvegicus [4], 49.6%; with Rattus norvegicus [5] it was 57.1%; in the assay with Rattus norvegicus [6], 34.8%; in the assay on Mus musculus [7], 7.08 min; with Mus musculus [8] it was 9.52 min. The Activity in the assay on Mus musculus [9] turned out to be 12.68 min; with Mus musculus [10] it was 46.7%; in the assay with Mus musculus [11] it was 53%; in the assay with Mus musculus [12] it was 59.3%; with Mus musculus [13], 36.5%. Also, the inhibition in assay [2] worked out at 33.3%. The result in the assay on Brain and in the assay on Kidney was Active.
In the case of `O=C1O[C@H]([C@@H](O)CO)C(O)=C1O`, the Activity in assay [3] is 0.02.
On to `COc1ccc(/C=C2\CCCC3=C2Nc2[nH]c(=S)[nH]c(=O)c2C3c2ccc(OC)cc2)cc1` (stereo unspecified), for which the Activity was found to be 8.18% in [1]; 59.5% in the assay on Rattus norvegicus [4]; 62.4% with Rattus norvegicus [5]; 46.5% with Rattus norvegicus [6]; 9.84 min in the assay on Mus musculus [7]; 11.62 min in the assay with Mus musculus [8]. Further, the Activity with Mus musculus [9] is 11.88 min; in the assay on Mus musculus [10], 69%; with Mus musculus [11], 74%; with Mus musculus [12], 75.4%; in the assay with Mus musculus [13], 58.2%. Also, the inhibition in [2] came out at 66.7%. Moreover, the result with Brain and in the assay with Kidney was Active.
Take `CCn1c(SC)nc2nc3c(c(-c4ccc(Cl)cc4)c2c1=O)CCC/C3=C/c1ccc(Cl)cc1`: the Activity in assay [1] is 3.93%; in assay [3], 0.021. For the same compound, the inhibition in assay [2] turned out to be 37%. Also, the outcome in the assay with Brain and with Kidney was Active.
On to `O=c1[nH]c(=S)[nH]c2c1C(c1ccccc1)C1=C(N2)/C(=C/c2ccccc2)CCC1` (stereo unspecified), for which the Activity in assay [1] turned out to be 35.75%; in [3] it was 0.025; in the assay with Rattus norvegicus [4], 49%; with Rattus norvegicus [5], 53.2%; in the assay with Rattus norvegicus [6], 41%; in the assay with Mus musculus [7] it was 9.42 min. Moreover, the Activity in the assay on Mus musculus [8] came out at 10.41 min; in the assay on Mus musculus [9], 11.67 min; with Mus musculus [10], 61.2%; with Mus musculus [11], 65.1%; in the assay on Mus musculus [12] it was 69.2%; in the assay with Mus musculus [13], 50.1%. Moreover, in assay [2], the inhibition stood at 81.5%. In addition, the outcome with Brain and with Kidney was Active.
As for `CC(=O)C(Sc1nc2nc3c(c(-c4ccc(Cl)cc4)c2c(=O)[nH]1)CCC/C3=C/c1ccc(Cl)cc1)C(C)=O`, the Activity was found to be 7.87% in [1]; 46.3% in the assay with Rattus norvegicus [4]; 48.6% in the assay on Rattus norvegicus [5]; 38.6% in the assay with Rattus norvegicus [6]; 8.68 min with Mus musculus [7]; 9.8 min in the assay on Mus musculus [8]. Moreover, the Activity with Mus musculus [9] came to 10.4 min; with Mus musculus [10], 46%; in the assay on Mus musculus [11], 54%; in the assay with Mus musculus [12] it was 56.6%; in the assay with Mus musculus [13] it was 37.3%. For the same compound, the inhibition in assay [2] is 42.6%. Moreover, the result with Brain and in the assay on Kidney was Active.
